Source: PubChem BioAssay (The Scripps Research Institute Molecular Screening Center)
M1 antag – antagonists of human M1 muscarinic receptor. P11229. 1.3% of 360,000 active. inhibition, % at 3 µM. CHO-K1 hM1, Fluo-8 calcium fluorescence, ACh EC80 antagonist;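 active = percent inhibition above its own plate's cutoff, namely the mean of that plate's compound wells plus 3 SD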;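 note: peak over basal fluorescence ratio during 140 s after agonist addition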
Target sequence (P11229 whole entry, looked up): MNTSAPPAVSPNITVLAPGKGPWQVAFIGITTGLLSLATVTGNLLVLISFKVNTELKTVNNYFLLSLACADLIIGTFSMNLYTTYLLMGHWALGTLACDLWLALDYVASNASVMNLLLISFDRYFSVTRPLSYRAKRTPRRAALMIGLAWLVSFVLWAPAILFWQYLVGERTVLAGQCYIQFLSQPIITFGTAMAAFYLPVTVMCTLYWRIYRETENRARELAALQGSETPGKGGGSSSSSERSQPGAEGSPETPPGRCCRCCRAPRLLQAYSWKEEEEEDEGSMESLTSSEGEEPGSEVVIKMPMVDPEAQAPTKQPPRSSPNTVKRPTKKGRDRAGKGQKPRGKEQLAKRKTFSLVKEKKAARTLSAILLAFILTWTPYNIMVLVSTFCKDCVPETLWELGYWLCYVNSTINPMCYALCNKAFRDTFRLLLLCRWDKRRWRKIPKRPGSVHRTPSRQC
M5 ag – CHRM5 agonism in calcium assay; CHO-K1 hM5 cells, Fluo-8 calcium fluorescence; 0% DMSO wells, 100% maximal acetylcholine response; activation, % at 3 µM; 0.19% of 360,000 active;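 active = activation above the run's mean over test compounds plus 3 SD, cut at about 23% in these data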;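 note: signal is peak over basal fluorescence ratio across the kinetic read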
M1 ag – agonists of human M1 muscarinic receptor | activation, % at 3 µM | P11229 | 0.33% of 360,000 active | CHO-K1 hM1, Fluo-8 calcium fluorescence, agonist mode; 0% DMSO, 100% acetylcholine EC100;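 active = activation above the run's mean compound activation plus 3 SD, cut at about 16% in these data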;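 note: peak over basal fluorescence ratio within a 140 s kinetic read after compound addition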
CHRM1 PAM – potentiates human M1 receptor response to acetylcholine; CHO-K1 hM1, Fluo-8 calcium fluorescence, ACh EC20; 0% = ACh EC20, 100% = maximal ACh; activation, % at 3 µM; P11229; 0.088% of 360,000 active; AID 588819; in the data active = activation above about 19%, passing the limit was not always enough
M5 PAM – CHRM5 positive allosteric modulation; CHO-K1 hM5, Fluo-8 calcium, ACh EC20 PAM; 0% = ACh EC20, 100% = ACh EC100; activation, % at 3 µM; 0.3% of 360,000 active; P08912; AID 624038;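 active = activation above the run cutoff, the mean activation of all test compounds plus 3 SD, cut at about 18% in these data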
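System – CHO-K1 hM5 cells · Compound – 3 µM, single dose · Incubation – compound preincubation 140 s before EC20 acetylcholine addition · Technique – Fluo-8 calcium fluorescence · Measure – Max/basal fluorescence ratio as % of EC20–EC100 ACh window · Benchmarks – low control EC20 acetylcholine (0%), high control EC100 acetylcholine (100%) · Replication – singlicate, one well per test compound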
M5 antag – blocks acetylcholine activation of human M5 receptor | 0.59% of 360,000 active | CHO-hM5 cells, Fluo-8 calcium fluorescence, ACh EC80 | P08912 | inhibition, % at 3 µM;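 active = inhibition above a per-plate cutoff, the mean of that plate's test compounds plus 3 SD, cut at about 27% in these data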
Numbers stand for hits. Only some compounds are listed: those with a hit (about 2% of all), similar ones and a draw of the others.

Results for CC1Oc2ccc(C#N)cc2N(Cc2cccc(F)c2)C1=O (centres undefined) ?
M1 antag: inactive; M5 ag: inactive; M1 ag: inactive; CHRM1 PAM: inactive; M5 PAM: inactive; M5 antag: inactive

How did Cc1cc(Cl)ccc1C(O)c1ncc(-c2ccc(F)cc2)[nH]1 (centres undefined) do in these assays?
M1 antag: inactive; M5 ag: inactive; M1 ag: inactive; CHRM1 PAM: inactive; M5 PAM: inactive; M5 antag: inactive

Results for COc1ccc(NC(=O)c2nnn(CC(=O)Nc3ccccc3OC)c2N)c(OC)c1 ?
M1 antag: inactive; M5 ag: inactive; M1 ag: inactive; CHRM1 PAM: inactive; M5 PAM: inactive; M5 antag: inactive

How did CCNC(=O)C1CCCN(C(=O)c2ccco2)CC1 (centres undefined) do in these assays?
M1 antag: inactive; M5 ag: inactive; M1 ag: inactive; CHRM1 PAM: inactive; M5 PAM: inactive; M5 antag: inactive

How did O=c1c2cc(C(F)(F)F)ccc2sn1-c1ccccc1 do in these assays?
M1 antag: inactive; M5 ag: inactive; M1 ag: 16; CHRM1 PAM: inactive; M5 PAM: inactive; M5 antag: inactive

How did CCOC(=O)C1CCCN(CC(=O)NC2CC2)C1 (centres undefined) do in these assays?
M1 antag: inactive; M5 ag: inactive; M1 ag: 25.0; CHRM1 PAM: inactive; M5 PAM: inactive; M5 antag: inactive

How did O=[N+]([O-])c1ccc(C[n+]2ccc(Cc3ccccc3)cc2)cc1 do in these assays?
M1 antag: 28; M5 ag: inactive; M1 ag: inactive; CHRM1 PAM: inactive; M5 PAM: inactive; M5 antag: inactive

How did O=C1NC[C@H](CCCCN2C[C@H](Cc3ccc(O)cc3)N(Cc3ccccc3)C(=O)C2=O)N(CCc2ccc(O)cc2)C1=O do in these assays?
M5 ag: inactive; M5 PAM: inactive; M5 antag: inactive

How did CSc1ccc(CN2CCC(C)(Oc3cccc(C#N)c3)C2)cc1 (centres undefined) do in these assays?
M1 antag: 36; M5 ag: inactive; M1 ag: inactive; CHRM1 PAM: inactive; M5 PAM: inactive; M5 antag: inactive

How did COC(=O)[C@@]12C[C@@H](CC(=O)NCCc3ccccc3OC)C(=O)N(CCc3ccc(OC)c(OC)c3)C1=CCC(C)(C)C2 do in these assays?
M5 ag: inactive; M5 PAM: inactive; M5 antag: inactive

How did O=C(NN1C(=O)/C(=C/c2ccc(O)c(O)c2)SC1=S)c1ccccc1 do in these assays?
M1 antag: inactive; M5 ag: 40.4; M1 ag: inactive; CHRM1 PAM: inactive; M5 PAM: inactive; M5 antag: inactive

Results for Cc1cc2c(cc1C)-n1nnnc1C(N(C)CCc1ccccc1)C(=O)N2 (centres undefined) ?
M5 ag: inactive; M5 PAM: inactive; M5 antag: inactive

Results for S=C(NCc1ccco1)Nc1ccc(Cl)c(Cl)c1 ?
M1 antag: inactive; M5 ag: inactive; M1 ag: inactive; CHRM1 PAM: inactive; M5 PAM: inactive; M5 antag: inactive

How did COc1cccc(S(=O)(=O)Nc2cccc(C(=O)N3CCOCC3)c2)c1 do in these assays?
M1 antag: 54; M5 ag: inactive; M1 ag: inactive; CHRM1 PAM: inactive; M5 PAM: inactive; M5 antag: inactive

What do the screens show for `O=c1c2[nH]c3ccccc3c2ncn1CCC1=CCCCC1`?
M1 antag: inactive; M5 ag: inactive; M1 ag: inactive; CHRM1 PAM: inactive; M5 PAM: inactive; M5 antag: inactive

How did O=C1c2cccc3c([N+](=O)[O-])ccc(c23)C(=O)N1c1ccccn1 do in these assays?
M1 antag: inactive; M5 ag: inactive; M1 ag: inactive; CHRM1 PAM: inactive; M5 PAM: inactive; M5 antag: 27.9

What do the screens show for `CCN(CC1CCCN(CCc2cccc(F)c2)C1)C(=O)c1cc(C)oc1C` (centres undefined)?
M1 antag: 43; M5 ag: inactive; M1 ag: inactive; CHRM1 PAM: inactive; M5 PAM: inactive; M5 antag: inactive

How did Cc1cc(NC(=O)COC(=O)[C@H](Cc2ccccc2)NC(=O)c2ccco2)no1 do in these assays?
M1 antag: inactive; M5 ag: inactive; M1 ag: inactive; CHRM1 PAM: inactive; M5 PAM: inactive; M5 antag: inactive

Results for CCCCCCSc1ccc([C@H]2N[C@@](C)(C(=O)OC)[C@H]3C(=O)N(C)C(=O)[C@@H]23)cc1 ?
M1 antag: 36.4; M5 ag: inactive; M1 ag: inactive; CHRM1 PAM: inactive; M5 PAM: inactive; M5 antag: inactive

What do the screens show for `O=C1c2cccc3c([N+](=O)[O-])ccc(c23)C(=O)N1c1nccs1`?
M1 antag: 24.0; M5 ag: inactive; M1 ag: inactive; CHRM1 PAM: inactive; M5 PAM: inactive; M5 antag: inactive

How did Cc1ccc(NC(=O)Nc2ccc(F)c(Cl)c2)cc1 do in these assays?
M1 antag: 36; M5 ag: inactive; M1 ag: inactive; CHRM1 PAM: inactive; M5 PAM: inactive; M5 antag: inactive

How did Cc1ccc(C)c(N2CCN(C(=O)C3CCN(c4nnc(N5CCCC5=O)s4)CC3)CC2)c1 do in these assays?
M1 antag: inactive; M5 ag: inactive; M1 ag: inactive; CHRM1 PAM: inactive; M5 PAM: inactive; M5 antag: inactive

How did CCc1noc(C)c1C(=O)Nc1nc(-c2ccc(OC)cc2)cs1 do in these assays?
M1 antag: 37; M5 ag: inactive; M1 ag: inactive; CHRM1 PAM: inactive; M5 PAM: inactive; M5 antag: inactive

How did O=C(O)c1cnn(-c2ccccc2)c1-c1ccccc1 do in these assays?
M1 antag: inactive; M5 ag: inactive; M1 ag: inactive; CHRM1 PAM: inactive; M5 PAM: 19; M5 antag: inactive

Results for O=S(=O)(c1ccc(N2CCCCCC2)nc1)N1CCCC1 ?
M1 antag: 69.7; M5 ag: inactive; M1 ag: inactive; CHRM1 PAM: inactive; M5 PAM: inactive; M5 antag: inactive

How did Cc1cc(C)cc(CN2CCC(Oc3ccc(C(=O)N4CCCC4)cc3)CC2)c1 do in these assays?
M1 antag: inactive; M5 ag: inactive; M1 ag: inactive; CHRM1 PAM: inactive; M5 PAM: inactive; M5 antag: inactive

What do the screens show for `CC1Cc2nc(SCC(=O)NCc3ccccc3)n(Cc3ccccc3)c(=O)c2S1` (centres undefined)?
M1 antag: 53; M5 ag: inactive; M1 ag: inactive; CHRM1 PAM: inactive; M5 PAM: inactive; M5 antag: inactive

Results for Cc1ccccc1C(=O)NC1CCN(CC(=O)Nc2ccccc2)CC1 ?
M1 antag: inactive; M5 ag: inactive; M1 ag: inactive; CHRM1 PAM: inactive; M5 PAM: inactive; M5 antag: inactive

What do the screens show for `O=C1/C(=C/c2ccc(O)c(O)c2)SC(=S)N1Nc1ccccc1`?
M1 antag: inactive; M5 ag: inactive; M1 ag: inactive; CHRM1 PAM: inactive; M5 PAM: inactive; M5 antag: inactive
